According to ChEMBL document CHEMBL5113551, “Fragment-Based Dynamic Combinatorial Chemistry for Identification of Selective α-Glucosidase Inhibitors” (ACS Med Chem Lett, 2022):

Assays:
[1] = Inhibition of alpha glucosidase (unknown origin); set-up: species or system Homo sapiens
[2] = Cytotoxicity against human HepG2 cells assessed as reduction in cell viability incubated for 24 hrs by CCK8 assay; format: toxicity, cell-based
Alpha amylase = biological target: T1, Alpha amylase (Homo sapiens, UniProt P0DUB6); experiment: Inhibition of alpha-amylase (unknown origin)
T1 sequence (P0DUB6 whole entry): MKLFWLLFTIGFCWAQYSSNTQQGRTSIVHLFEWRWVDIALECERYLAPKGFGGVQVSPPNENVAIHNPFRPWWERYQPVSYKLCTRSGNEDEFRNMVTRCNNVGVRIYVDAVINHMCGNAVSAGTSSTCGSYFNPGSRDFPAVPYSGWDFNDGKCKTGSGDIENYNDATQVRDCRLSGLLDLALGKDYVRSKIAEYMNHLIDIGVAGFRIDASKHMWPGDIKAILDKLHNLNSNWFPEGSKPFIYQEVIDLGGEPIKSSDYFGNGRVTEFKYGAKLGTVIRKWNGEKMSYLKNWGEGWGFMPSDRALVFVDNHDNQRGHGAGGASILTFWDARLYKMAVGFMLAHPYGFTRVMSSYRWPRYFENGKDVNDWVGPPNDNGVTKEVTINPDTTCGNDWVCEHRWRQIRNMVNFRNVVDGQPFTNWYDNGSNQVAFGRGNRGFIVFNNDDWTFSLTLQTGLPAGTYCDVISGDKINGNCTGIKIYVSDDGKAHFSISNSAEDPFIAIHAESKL

[3] = Competitive inhibition of alpha glucosidase (unknown origin) using pNPG as substrate by Dixon plot analysis; set-up: species or system Homo sapiens
How it was run: (§1)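 Inhibition kinetics used a slightly modified, previously described method. Reciprocal velocity was plotted against inhibitor concentration at several fixed substrate concentrations (Dixon plot). The competitive constant (Ki) and noncompetitive constant (αKi) were read from this plot.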

Homo sapiens [4] = species: Homo sapiens; experiment: Mixed type of inhibition of alpha glucosidase (unknown origin) using pNPG as substrate by Lineweaver-Burk plot analysis
How it was run: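 Reaction velocity was measured across a range of substrate concentrations at several inhibitor concentrations. The data were plotted as 1/V versus 1/[S] and fitted linearly (Lineweaver–Burk). The quadrant where the lines intersect assigned the inhibition type, and the enzyme Km was derived from the same plot.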

Homo sapiens [5] = species: Homo sapiens; experiment: Non-competitive inhibition of alpha glucosidase (unknown origin) using pNPG as substrate by Dixon plot analysis; how it was run: as §1

Row | SMILES | IC50 [1] [µM] | CC50 at 24 h [2] [µM] | IC50 (Alpha amylase) [µM] | Ki [3] [nM] | Km (Homo sapiens [4]) [µM] | alphaKi (Homo sapiens [5]) [µM]
1 | O=C(N/N=C/c1coc2ccccc2c1=O)c1nc2ccccc2[nH]1 | 32.5 | > 200 | > 200 |  |  | 
2 | Cc1ccc2occ(/C=N/NC(=O)c3cc4ccccc4[nH]3)c(=O)c2c1 | 2.52 | > 200 | > 200 | 1980 | 930 | 2.75
3 | Cc1ccc(S(=O)(=O)Oc2ccc(/C=N/NC(=O)c3ccc(O)cc3)cc2)cc1 | > 200 |  | > 200 |  |  | 
4 | C[C@H]1O[C@H](O[C@H]2[C@H](O)[C@@H](O)[C@@H](O[C@H]3[C@H](O)[C@@H](O)C(O)O[C@@H]3CO)O[C@@H]2CO)[C@H](O)[C@@H](O)[C@@H]1N[C@H]1C=C(CO)[C@@H](O)[C@H](O)[C@H]1O (some centres not stated) [ACARBOSE] | 8.06 |  |  |  |  | 
5 | Cc1ccc(S(=O)(=O)Oc2ccc(/C=N/NC(=O)Cc3ccccn3)cc2)cc1 | > 200 |  | > 200 |  |  | 
6 | O=C(N/N=C/c1coc2ccccc2c1=O)c1cc2ccccc2[nH]1 | 6.49 | > 200 | 128.1 |  |  | 
7 | O=C(N/N=C/c1coc2ccc(O)cc2c1=O)c1cc2ccccc2[nH]1 | 22.6 | > 200 | 151.46 |  |  | 
8 | Cc1ccc(S(=O)(=O)Oc2ccc(/C=N/NC(=O)c3nc4ccccc4[nH]3)cc2)cc1 | 168 |  | > 200 |  |  | 
